KCNK3 block: human KCNK3 channel inhibition, primary screen; O14649; CHO-KCNK3 thallium flux, FluxOR fluorescence; hits give low values; B-score at 10 µM; hit rate 0.84% among 340,000; AID 602410;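 active means B-score under library mean minus 4 SD, starting fluorescence ratio at most library mean plus 5 SD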;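 further: more negative B-score means stronger inhibition of thallium flux through KCNK3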
hERG rescue: hERG (human) protection from proarrhythmic block; activation (rescue from dofetilide block), less the hit threshold, % at 10 µM; Q12809; hit rate 0.51% among 310,000; AID 1511; CHO-hERG, FluxOR thallium flux, dofetilide IC70 present;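 active means activation above the mean of controls blocked by dofetilide plus 5 SD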;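 further: thallium influx through hERG after potassium depolarization seen as dye fluorescence rise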
KCNK9 block: blocks the human KCNK9 two-pore domain potassium channel. Q9NPC2. HEK293 KCNK9, FluxOR thallium flux fluorescence; hits give low values. B-score at 10 µM. hit rate 1.2% among 310,000;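 active means ratio B-score over 3 SD below the library mean, with starting fluorescence within 5 SD of its mean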;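 further: negative B-score means less thallium flux so channel inhibition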
Target sequence (Q9NPC2 whole entry, looked up, the tested form may be a part): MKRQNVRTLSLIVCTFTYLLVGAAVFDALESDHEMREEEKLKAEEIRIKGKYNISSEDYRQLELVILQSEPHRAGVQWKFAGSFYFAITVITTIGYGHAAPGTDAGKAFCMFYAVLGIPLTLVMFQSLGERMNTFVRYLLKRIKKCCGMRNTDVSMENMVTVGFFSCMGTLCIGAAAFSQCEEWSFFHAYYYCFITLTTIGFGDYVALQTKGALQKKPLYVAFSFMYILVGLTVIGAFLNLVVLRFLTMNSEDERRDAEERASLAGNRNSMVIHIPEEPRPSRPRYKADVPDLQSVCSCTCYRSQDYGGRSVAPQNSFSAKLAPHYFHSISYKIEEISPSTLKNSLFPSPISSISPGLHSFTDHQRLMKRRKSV
KCNQ1 act: potentiators or activators of human KCNQ1 potassium channel; P51787; CHO-K1 KCNQ1, thallium flux FluxOR fluorescence; hits give high values; B-score at 10 µM; hit rate 0.35% among 310,000; AID 2648;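 active means fluorescence ratio B-score, a plate-corrected score, at least three library SD, with initial intensity B-score within 5 SD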
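Doses: Single concentration per compound, DMSO matched to controls | Test system: KCNQ1-transfected CHO-K1 cells | Timing: 90 min dye loading and 20 min compound exposure, both at room temperature | Measured by: Kinetic FluxOR thallium fluorescence, 10-s 1-Hz baseline, 110-s post-stimulus read | Medium: Assay buffer with matched DMSO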
KCNQ1 inh: inhibitors of human KCNQ1 potassium channel; P51787; CHO-K1 KCNQ1, FluxOR thallium flux fluorescence; hits give high values; B-score at 10 µM; hit rate 1.3% among 310,000; AID 2642;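 active means compounds whose thallium flux B-score, printed positive for inhibition, exceeds three library SD while starting fluorescence stays within three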;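 further: channel opened by potassium depolarization with thallium stimulus after 20 min compound exposure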
KCNK3 inh conf: human KCNK3 channel inhibition, confirmation assay. CHO-KCNK3 thallium flux, FluxOR fluorescence; 0% buffer, 100% carvedilol maximal block. hit rate 99% among 2,400. AID 651638. ratio percent of control, % at 10 µM. shares compounds with KCNK3 block;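 active means ratio percent of control, averaged over triplicates, above buffer control mean plus 5 SD, cut at about 64% in these data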;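 further: ratio is the fluorescence rise from min to max over baseline after thallium stimulus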
KCNK3 noninduced: KCNK3 inhibitor counter-screen hit in non-induced cells. shares compounds with KCNK3 block. non-induced KCNK3 parental cells, FluxOR thallium flux; hits give low values. thallium flux ratio (lower = more inhibition) at 10 µM. hit rate 40% among 2,400. AID 651747;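 active means thallium flux ratio, averaged over three wells, more than 5 SD below the buffer control mean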;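 further: host cells are CHO cells without KCNK3 induction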
Hits are given with their value; . = inactive; / = no result shown. Most compounds without a hit are left out; they make up all but 3.1% or so of the library.

SMILES | KCNK3 block | hERG rescue | KCNK9 block | KCNQ1 act | KCNQ1 inh | KCNK3 inh conf | KCNK3 noninduced
Cc1ccc(C(C#N)c2ccc(C(=O)c3ccc(F)cc3)cc2)cc1 (centres undefined) | -8.8 | . | . | . | 13 | 99 | 0.12
COCC1CCCN(C(=O)c2ccc3nc(Cc4cccc(Cl)c4)oc3c2)C1 (centres undefined) | -9.5 | . | . | . | . | 96 | .
c1ccc2c(-c3[nH]ncc3CNCCCn3ncc4ccccc43)cccc2c1 | -10 | . | . | . | . | 79 | .
Cc1ccc(-c2cc(C(=O)OCC(=O)N(C)c3c(N)n(Cc4ccccc4)c(=O)[nH]c3=O)c3ccccc3n2)o1 | . | . | . | . | . | / | /
COc1ccc(OC)c(NC(=O)c2ccc(CSc3nnc(C)s3)cc2)c1 | -10 | . | . | . | . | 103 | .
CC(C)c1cc(NC(=O)c2ccccc2)cc(C(C)C)c1O | . | . | . | . | . | / | /
O=C(NCc1cccc(Cl)c1)c1ccc(-c2csnn2)cc1 | . | . | . | . | . | / | /
Cc1cc(NC(=O)CSCC(=O)N(C)Cc2c(F)cccc2Cl)no1 | . | . | . | . | . | / | /
CCSc1nc2c(c(-c3ccc(C)o3)c1C#N)CCCC2 | -8.8 | . | -6.7 | . | . | 96 | .
CNS(=O)(=O)c1cccc(C(=O)OCC(=O)Nc2ccc3ccccc3c2)c1 | . | / | / | / | / | / | /
O=C(CNC(=O)c1cccc(F)c1)OCCOc1cccc(Cl)c1 | -8.73 | . | . | . | . | 103.7 | .
O=c1cc(NC2CCCCC2)c2ccccc2o1 | . | . | . | . | . | / | /
CC(=O)Nc1ccc(Oc2cc(C#N)c(C#N)cc2N2CCCCCC2)cc1 | -13 | / | / | / | / | 120 | .
CCNC(=O)c1cccc(NC(=O)c2cc(C3CC3)nc3c2cnn3C(C)C)c1 | . | / | / | / | / | / | /
CCOC(=O)c1cc2c(=O)n3ccccc3nc2n(Cc2ccco2)c1=NC(=O)c1ccccc1OCC | -8.8 | . | . | . | . | 91 | .
Cc1ccc(-c2nc(C(Cl)Cl)c3ccccc3n2)cc1 | -9.19 | . | . | . | . | 114.0 | .
CCCCc1ccc(NC(=O)c2cnccn2)cc1 | . | . | . | . | . | / | /
O=S(=O)(N/N=C\c1ccc2c(c1)OCO2)c1ccc(Cl)cc1 | . | . | . | . | . | / | /
CCCCOc1ccc2ccccc2c1C=O | -15 | . | . | . | . | 129 | .
CCCCc1nc(NCCNC(=O)c2ccccc2)c(C#N)c2c1CSC(C)(C)C2 | -10.1 | . | . | . | . | 136.3 | 0.112
O=C(NCC1CCCO1)c1ccc(N2CCCCC2)c([N+](=O)[O-])c1 (centres undefined) | . | . | . | . | . | / | /
CCC1Sc2ccc(S(=O)(=O)Nc3ccc(OC)cc3)cc2NC1=O (centres undefined) | . | . | . | . | . | / | /
Cc1ccc2[nH]c3c(N4CCN(Cc5ccccc5)CC4)ncnc3c2c1 | -10.1 | . | . | . | . | 130.0 | 0.112
N#C/C(=C\c1ccc(N2CCOCC2)o1)c1nc2ccccc2[nH]1 | . | / | / | / | / | / | /
CCn1c(=O)ccc2cc([N+](=O)[O-])ccc21 | . | . | . | . | . | / | /
SMILES | KCNK3 block | hERG rescue | KCNK9 block | KCNQ1 act | KCNQ1 inh | KCNK3 inh conf | KCNK3 noninduced
Cc1c(CCC(=O)NCC(=O)NCC(=O)O)c(=O)oc2cc3oc4c(c3cc12)CCCC4 | . | . | . | . | . | / | /
Cc1cccc(CCNCc2c(C(=O)O)c(C)n(-c3ccccc3)c2C)c1 | . | . | . | . | . | / | /
CCN(CC)CCCN=Cc1c(O)n(Cc2ccccc2)c(=O)c2ccccc12 | . | . | . | . | . | / | /
CC(=O)c1cc(C(=O)Nc2ccc3ccccc3c2)c(C)o1 | -11 | . | . | . | . | 53 | .
COc1ccccc1NC(=O)C(C)N(C)Cc1ccc(Cl)s1 (centres undefined) | . | . | -6.9 | . | . | 107 | 0.16
COc1ccc(/C=N/NC(=O)c2cccs2)c2ccccc12 | -11 | . | . | . | . | 115 | 0.15
COc1c(C)cc(Br)cc1C(=O)Nc1ccc(Cc2ccncc2)cc1 | -9.7 | . | . | . | . | 117 | .
COc1ccc(CN(C)C(C)C(=O)Nc2cccc3ccccc23)cc1 (centres undefined) | -9.7 | . | . | . | . | 121 | 0.16
Cc1cccc(CN2CCCC(C(=O)N3CCCCC3)C2)c1 (centres undefined) | . | . | . | . | . | / | /
Cc1sc2ncnc(N3CCN(Cc4ccccc4)CC3)c2c1-c1ccccc1 | -9.62 | . | . | 57 | . | 111.7 | 0.158
COc1cccc(C(=O)c2c[nH]c(C(=O)NCCCN3CCOCC3)c2)c1 | . | . | . | . | . | / | /
CCc1nnc(SCC(=O)Nc2ccccc2)n1CC1CCCO1 (centres undefined) | -8.73 | . | . | . | . | 79.0 | 0.159
CCN(C(=O)COC(=O)CCc1ccccc1)c1ccccc1 | -9.48 | . | . | . | . | 80.7 | .
CCOc1ccc(N(CC(=O)NN=C2CCCC2)S(C)(=O)=O)cc1 | . | . | . | . | . | / | /
CC(C)CN(CC(C)C)c1nc(N)c(C#N)c(CC#N)c1C#N | -10.6 | . | -7.52 | . | . | 92.0 | .
COc1ccc(OC)c(C(=O)COC(=O)c2cc(C)oc2C)c1 | -10 | . | . | . | . | 119 | .
COc1ccc(CC2(C)OC(c3ccc(C)c([N+](=O)[O-])c3)=NN2C(C)=O)cc1 (centres undefined) | . | . | . | . | . | / | /
COc1ccc(-c2csc3ncnc(N4CCN(S(=O)(=O)c5ccc(C)cc5)CC4)c23)cc1 | . | . | . | . | . | / | /
O=C(Nc1ccc2nc(C3CC3)n(Cc3ccc(F)cc3)c(=O)c2c1)c1ccco1 | -9.86 | . | . | . | . | 89.0 | .
O=C(Oc1ccccc1)c1ccc2c(c1)C(=O)N(Cc1ccncc1)C2=O | . | . | . | . | . | / | /
C=CCn1c(Sc2ncc([N+](=O)[O-])s2)n[nH]c1=O | -9.3 | . | . | . | 7 | 144 | 0.083
C#CCNC(=O)C1=C[C@H](c2csc3ccccc23)C[C@H](OCCCCO)O1 | . | . | . | . | . | / | /
OCC1CCCCN1CCNCc1cn[nH]c1-c1cccc2ccccc12 (centres undefined) | . | . | . | . | . | / | /

Bioassay records as filed in PubChem BioAssay.
